The record followed here is ChEMBL document CHEMBL1121577, “Glycerides as prodrugs. 3. Synthesis and antiinflammatory activity of [1-(p-chlorobenzoyl)-5-methoxy-2-methylindole-3-acetyl]glycerides (indomethacin glycerides)” (J Med Chem, 1980).

Active and inactive are the calls of the source. The calls are words filed in the database; no cut-off is given here.

Data set [1] relates to Rattus norvegicus. In words: Dose that inhibits paw swelling by 25% compared with control in carrgeenin rat paw edema assay. The format is functional. An outline of the steps:
(§1)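 Rats given glycerides or indomethacin orally 2 h before subplantar injection of 0.1 mL 1.5% carrageenin solution.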

The subject of data set [2] is Rattus norvegicus. In words: Dose that inhibits paw swelling by 25% compared with control in carrgeenin rat paw edema assay; i = inactive at 18 umol/kg. The format is functional, organism-based. An outline of the steps:
as §1

Data set [3] relates to Rattus norvegicus. The data set can be described thus: inhibition of swelling in rat paw edema was measured at a dose of 14.0 micro mol/kg/day for days 14-25. The format is functional. An outline of the steps:
(§2)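 Adjuvant arthritis in rats: mycobacterial adjuvant injected subcutaneously into the tail; on day 14 animals with definite disease were selected and dosed daily on days 14-25. Hind paw swelling and severity scores (four paws scored) were expressed as % change vs diseased controls. Body weight gain was assessed over days 1-25; + marks significant gain.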

Data set [4] deals with Rattus norvegicus. The data set can be described thus: inhibition of swelling in rat adjuvant-induced arthritis was measured at a dose of 3.3 micro mol/kg/day for days 14-25.
The test system of data set [5] is Rattus norvegicus. The data set can be described thus: inhibition of swelling in rat paw edema was measured at a dose of 1.6 micro mol/kg/day for days 14-25. The class given is functional. An outline of the steps:
as §2

Data set [6] has as its system Rattus norvegicus. The data set can be described thus: Percent changes of hind paw edema and severity scores compared to control animals at 0.8 micro mol/kg/day. The class given is functional. An outline of the steps: as §2
Data set [7] concerns Rattus norvegicus. The data set can be described thus: Gain in the body weight of rat was measured at 14.0 micro mol/kg/day. (+ means significant body weight). The format is functional, organism-based. An outline of the steps: as §2
In data set [8] the test system is Rattus norvegicus. In words: Gain in the body weight of rat was measured at 3.3 micro mol/kg/day. (+ means significant body weight). The format is functional, organism-based. An outline of the steps: as §2
In data set [9] the test system is Rattus norvegicus. In words: Percent changes of hind paw edema and severity scores compared to control animals at 14.0 micro mol/kg/day. The class given is functional. An outline of the steps:
as §2

The test system of data set [10] is Rattus norvegicus. The data set can be described thus: Percent changes of hind paw edema and severity scores compared to control animals at 3.3 micro mol/kg/day. The class given is functional. An outline of the steps: as §2
Data set [11] deals with Rattus norvegicus. In words: inhibition of swelling in rat paw edema was measured at a dose of 0.8 micro mol/kg/day for days 14-25. The format is functional. An outline of the steps:
as §2

Data set [12] relates to Rattus norvegicus. In words: Percent changes of hind paw edema and severity scores compared to control animals at 1.6 micro mol/kg/day. The class given is functional. An outline of the steps:
as §2

For data set [13], the system named is Rattus norvegicus. The data set can be described thus: Dose that inhibits paw swelling by 25% compared with control in carrgeenin rat paw edema assay; i = inactive at 26 uM/Kg. The class given is functional, organism-based. An outline of the steps: as §1
For data set [14], the species on record is Rattus norvegicus. The data set can be described thus: compound was measured as dose which produces lesions in the treated animals. The class given is functional. An outline of the steps:
(§3)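 Stomachs of rats from the oral carrageenin paw edema study (dosed 2 h before carrageenin) examined for gastric lesions by the Brodie and Hansen method. UD50 is the dose producing lesions in 50% of treated animals.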

The nature of data set [15]: Ratio of UD50 to that of ED25. The following applies: read-out: Therapeutic ratio. The format is ADME. An outline of the steps:
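Therapeutic index calculated as UD50 (dose causing gastric lesions in 50% of rats) divided by ED25 (dose inhibiting carrageenin paw edema by 25%), both from the same oral rat study.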

Data set [16] relates to Rattus norvegicus. The data set can be described thus: Gain in the body weight of rat was measured at 7.0 micro mol/kg/day. (+ means significant body weight). The class given is functional, organism-based. An outline of the steps:
as §2

The test system of data set [17] is Rattus norvegicus. In words: inhibition of swelling in rat paw edema was measured at a dose of 1.4 micro mol/kg/day for days 14-25. The format is functional. An outline of the steps:
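Rat adjuvant arthritis: adjuvant injected subcutaneously into the tail; after 14 days, only rats with definite disease were treated, with daily doses on days 14-25. Hind paw swelling was expressed as percent change versus diseased controls. Severity was scored on four paws, and body weight gain was followed over days 1-25.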

Data set [18] is described as follows: Ratio of UD50 to that of ED25. The conditions noted are these: read-out: Therapeutic ratio.
The species named for data set [19] is Rattus norvegicus. In words: Dose which produced lesions in 50% of the treated animals. The class given is functional. An outline of the steps: as §3
In data set [20] the test system is Rattus norvegicus. The data set can be described thus: Percent changes of hind paw edema and severity scores compared to control animals at 7.0 micro mol/kg/day. The format is functional. An outline of the steps:
as §2

Data set [21] concerns Rattus norvegicus. In words: Percent changes of hind paw edema and severity scores compared to control animals at 1.4 micro mol/kg/day. The format is functional. An outline of the steps: as §2
Data set [22] deals with Rattus norvegicus. In words: inhibition of swelling in rat paw edema was measured at a dose of 0.7 micro mol/kg/day for days 14-25. The class given is functional. An outline of the steps:
as §2

In data set [23] the test system is Rattus norvegicus. The data set can be described thus: inhibition of swelling in rat paw edema was measured at a dose of 2.8 micro mol/kg/day for days 14-25. The format is functional. An outline of the steps: as §2
Data set [24] has as its system Rattus norvegicus. The data set can be described thus: Percent changes of hind paw edema and severity scores compared to control animals at 2.8 micro mol/kg/day. The class given is functional. An outline of the steps: as §2
Data set [25] concerns Rattus norvegicus. The data set can be described thus: Percent changes of hind paw edema and severity scores compared to control animals at 0.7 micro mol/kg/day. The format is functional. An outline of the steps: as §2
In data set [26] the test system is Rattus norvegicus. The data set can be described thus: Gain in the body weight of rat was measured at 2.8 micro mol/kg/day. (+ means significant body weight). The format is functional, organism-based. An outline of the steps: as §2
Data set [27] concerns Rattus norvegicus. In words: inhibition of swelling in rat paw edema was measured at a dose of 7.0 micro mol/kg/day for days 14-25. The class given is functional. An outline of the steps:
as §2

The subject of data set [28] is Rattus norvegicus. The data set can be described thus: Gain in the body weight of rat was measured at 5.6 micro mol/kg/day. (+ means significant body weight). The format is functional, organism-based. An outline of the steps:
as §2

For data set [29], the system named is Rattus norvegicus. The data set can be described thus: Percent changes of hind paw edema and severity scores compared to control animals at 11.0 micro mol/kg/day. The format is functional. An outline of the steps: as §2
For data set [30], the system named is Rattus norvegicus. The data set can be described thus: inhibition of swelling in rat paw edema was measured at a dose of 5.6 micro mol/kg/day for days 14-25. The format is functional. An outline of the steps:
as §2

In data set [31] the test system is Rattus norvegicus. In words: inhibition of swelling in rat paw edema was measured at a dose of 11.0 micro mol/kg/day for days 14-25. The format is functional. An outline of the steps:
as §2

The test system of data set [32] is Rattus norvegicus. In words: Percent changes of hind paw edema and severity scores compared to control animals at 5.6 micro mol/kg/day. The class given is functional. An outline of the steps:
as §2

For data set [33], the system named is Rattus norvegicus. The data set can be described thus: Gain in the body weight of rat was measured at 11.0 micro mol/kg/day. (+ means significant body weight). The format is functional, organism-based. An outline of the steps: as §2

As for `CCCCCCCCCC(=O)OCC(COC(=O)CCCCCCCCC)OC(=O)Cc1c(C)n(C(=O)c2ccc(Cl)cc2)c2ccc(OC)cc12`, the ED25 in the data set on Rattus norvegicus [1] came to 18 µM/kg.
Compound `COc1ccc2c(c1)c(CC(=O)OCC(CO)OC(=O)Cc1c(C)n(C(=O)c3ccc(Cl)cc3)c3ccc(OC)cc13)c(C)n2C(=O)c1ccc(Cl)cc1` (centres undefined) yielded an ED25 in the data set with Rattus norvegicus [1] of 31 µM/kg.
The same measure, in the same setting: then `CCCCCCCCCCCCCCCCCCCC(=O)OCC(COC(=O)CCCCCCCCCCCCCCCCCCC)OC(=O)Cc1c(C)n(C(=O)c2ccc(Cl)cc2)c2ccc(OC)cc12`, with 38 µM/kg.
For `COc1ccc2c(c1)c(CC(=O)OCC(COC(=O)Cc1c(C)n(C(=O)c3ccc(Cl)cc3)c3ccc(OC)cc13)OC(=O)Cc1c(C)n(C(=O)c3ccc(Cl)cc3)c3ccc(OC)cc13)c(C)n2C(=O)c1ccc(Cl)cc1`, in the data set on Rattus norvegicus [2], the ED25 result was “inactive”.
Take `COc1ccc2c(c1)c(CC(=O)OC(CO)CO)c(C)n2C(=O)c1ccc(Cl)cc1`: in the data set with Rattus norvegicus [1], the ED25 was 21 µM/kg.
Turning to `COc1ccc2c(c1)c(CC(=O)OCC(O)CO)c(C)n2C(=O)c1ccc(Cl)cc1` (centres undefined), the Inhibition (in general, how much of the control response was suppressed) was determined as 76% in the data set with Rattus norvegicus [3], 73% in the data set on Rattus norvegicus [4], 67% with Rattus norvegicus [5] and 57% in the data set with Rattus norvegicus [11]. For the same compound, the Change in the data set with Rattus norvegicus [6] is recorded as 31%; with Rattus norvegicus [7], “significant body weight”; with Rattus norvegicus [8], “significant body weight”; with Rattus norvegicus [9], 53%; in the data set on Rattus norvegicus [10], 55%; in the data set on Rattus norvegicus [12], 42%. The compound also registered an ED25 in the data set on Rattus norvegicus [1] of 5 µM/kg.
`CCCCCCCCCCCCCCCC(=O)OCC(COC(=O)CCCCCCCCCCCCCCC)OC(=O)Cc1c(C)n(C(=O)c2ccc(Cl)cc2)c2ccc(OC)cc12` yielded an ED25 in the data set with Rattus norvegicus [1] of 23 µM/kg.
On the same count and under the same terms, then `CCCCCCCC(=O)OCC(COC(=O)CCCCCCC)OC(=O)Cc1c(C)n(C(=O)c2ccc(Cl)cc2)c2ccc(OC)cc12`, with 12 µM/kg.
For `COc1ccc2c(c1)c(CC(=O)OCC(O)COC(=O)Cc1c(C)n(C(=O)c3ccc(Cl)cc3)c3ccc(OC)cc13)c(C)n2C(=O)c1ccc(Cl)cc1`, the ED25 entry with Rattus norvegicus [13] is “inactive”.
As for `COc1ccc2c(c1)c(CC(=O)OC(COC(C)=O)COC(C)=O)c(C)n2C(=O)c1ccc(Cl)cc1`, the Inhibition with Rattus norvegicus [3] was found to be 79%; in the data set on Rattus norvegicus [4], 72%; in the data set on Rattus norvegicus [5] it was 50%; with Rattus norvegicus [11], 43%. For the same compound, the Change in the data set on Rattus norvegicus [6] is recorded as 25%; in the data set on Rattus norvegicus [7], “significant body weight”; with Rattus norvegicus [8], “significant body weight”; in the data set with Rattus norvegicus [9] it was 60%; with Rattus norvegicus [10], 55%; in the data set with Rattus norvegicus [12] it was 28%. The UD50 in the data set filed under Rattus norvegicus [14] worked out at 67 µM/kg. This compound gave an ED25 in the data set with Rattus norvegicus [1] of 14 µM/kg. Moreover, in data set [15], the selectivity ratio came out at 5.
As to `COc1ccc2c(c1)c(CC(=O)O)c(C)n2C(=O)c1ccc(Cl)cc1` [INDOMETHACIN], the Change entry with Rattus norvegicus [16] and with Rattus norvegicus [26] was “Active” in each case. For the same compound, the Inhibition in the data set on Rattus norvegicus [17] is on record as 57%; with Rattus norvegicus [22] it was 37%; in the data set with Rattus norvegicus [23], 76%; in the data set with Rattus norvegicus [27], 75%. In [18], the selectivity ratio was found to be 2. In the data set listed under Rattus norvegicus [19], this compound registered a UD50 of 10 µM/kg. The compound also yielded an ED25 in the data set with Rattus norvegicus [1] of 5 µM/kg. For the same compound, the Change in the data set on Rattus norvegicus [20] is given as 74%; in the data set on Rattus norvegicus [21], 33%; in the data set on Rattus norvegicus [24] it was 56%; with Rattus norvegicus [25] it was 25%.
On to `CCCC(=O)OCC(COC(=O)CCC)OC(=O)Cc1c(C)n(C(=O)c2ccc(Cl)cc2)c2ccc(OC)cc12`, for which the ED25 in the data set with Rattus norvegicus [1] is 22 µM/kg.
In the case of `CCCCCCCCCCCC(=O)OCC(COC(=O)CCCCCCCCCCC)OC(=O)Cc1c(C)n(C(=O)c2ccc(Cl)cc2)c2ccc(OC)cc12`, the Change entry in the data set with Rattus norvegicus [28] is given as “significant body weight”; with Rattus norvegicus [21], 30%; with Rattus norvegicus [29], 74%; in the data set with Rattus norvegicus [24], 41%; in the data set on Rattus norvegicus [32], 53%; in the data set on Rattus norvegicus [33], “significant body weight”. The Inhibition in the data set on Rattus norvegicus [17] is 30%; in the data set with Rattus norvegicus [30] it was 63%; in the data set on Rattus norvegicus [23], 70%; in the data set with Rattus norvegicus [31], 73%. Further, the selectivity ratio in [18] is 6. Besides, in the data set filed under Rattus norvegicus [19], the UD50 came to 78 µM/kg. In addition, the ED25 in the data set on Rattus norvegicus [1] was 13 µM/kg.
